From ChEMBL document CHEMBL5046323, “Discovery of Phospholipase D Inhibitors with Improved Drug-like Properties and Central Nervous System Penetrance” (ACS Med Chem Lett, 2022)
≈ marks a conversion by molar mass, not a printed value.

Experiments:
[1] = Drug concentration in sc dosed C57BL/6 mouse brain measured after 30 mins by LC-FTICR-MS analysis; type: ADME, organism-based; conditions: read-out: Ct
In short: (§1)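 Mice dosed subcutaneously at 10 mg/kg 15, 30 or 60 min before injection of 1-butanol-d10; tissues (liver, brain) collected 15 min after butanol injection for compound levels.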

[2] = Tmax in po dosed rat; type: ADME, organism-based; conditions: in vivo
In short: (§2)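 Rat oral PK, average of two experiments with n = 3 rats each; formulation HPMC/Tween.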

[3] = Cmax in sc dosed C57BL/6 mouse by LC-MS/MS analysis; type: ADME, organism-based; parameters: route subcutaneous; conditions: in vivo
[4] = Plasma protein binding in rat; type: ADME, cell-free
[5] = Microsomal stability in human liver microsomes assessed as intrinsic clearance; type: ADME, Microsome; conditions: read-out: CLH
In short: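 Intrinsic clearance (CLint) determined in rat or human liver microsomes.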

[6] = Oral bioavailability in rat; type: ADME, organism-based; conditions: in vivo; in short: as §2
Phospholipase D1 = biological target: T1, Phospholipase D1 (Homo sapiens, UniProt Q13393); test: Inhibition of PLD1 (unknown origin) expressed in human HEK cells by immunoprecipitation assay; type: cell-based
T1 sequence (Q13393 whole entry): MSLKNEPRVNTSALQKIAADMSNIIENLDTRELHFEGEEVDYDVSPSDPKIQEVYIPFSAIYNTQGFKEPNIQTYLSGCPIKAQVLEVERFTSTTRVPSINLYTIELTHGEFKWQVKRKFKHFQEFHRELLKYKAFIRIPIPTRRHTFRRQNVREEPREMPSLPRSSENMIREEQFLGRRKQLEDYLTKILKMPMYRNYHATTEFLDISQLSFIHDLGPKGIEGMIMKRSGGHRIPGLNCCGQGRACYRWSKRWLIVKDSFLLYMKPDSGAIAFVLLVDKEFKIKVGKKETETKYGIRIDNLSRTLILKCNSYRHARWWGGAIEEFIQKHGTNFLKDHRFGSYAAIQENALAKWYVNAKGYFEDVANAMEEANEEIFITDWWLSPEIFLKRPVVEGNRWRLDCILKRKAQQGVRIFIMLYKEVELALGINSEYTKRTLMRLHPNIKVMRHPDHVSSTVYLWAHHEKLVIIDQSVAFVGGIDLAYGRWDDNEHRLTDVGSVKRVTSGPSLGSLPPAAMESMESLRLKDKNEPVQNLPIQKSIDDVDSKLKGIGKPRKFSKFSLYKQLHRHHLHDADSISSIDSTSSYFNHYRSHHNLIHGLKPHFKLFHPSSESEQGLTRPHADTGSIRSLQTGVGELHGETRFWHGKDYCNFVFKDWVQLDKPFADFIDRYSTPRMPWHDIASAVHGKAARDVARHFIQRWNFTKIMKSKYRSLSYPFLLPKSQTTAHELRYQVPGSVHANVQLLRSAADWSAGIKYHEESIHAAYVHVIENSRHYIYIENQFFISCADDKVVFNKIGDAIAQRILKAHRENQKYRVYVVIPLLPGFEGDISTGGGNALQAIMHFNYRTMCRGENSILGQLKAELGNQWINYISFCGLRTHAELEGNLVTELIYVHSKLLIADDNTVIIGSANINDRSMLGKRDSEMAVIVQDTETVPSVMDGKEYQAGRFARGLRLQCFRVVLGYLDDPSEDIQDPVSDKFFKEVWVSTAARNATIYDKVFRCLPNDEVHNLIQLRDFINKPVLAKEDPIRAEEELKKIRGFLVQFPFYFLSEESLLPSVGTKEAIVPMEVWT

[7] = Kinetic solubility of compound at pH 6.8; type: physicochemical; conditions: buffer, read-out: Kinetic_solubility
In short: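 Kinetic solubility measured at pH 6.8.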

[8] = Tmax in sc dosed C57BL/6 mouse by LC-MS/MS analysis; type: ADME, organism-based; conditions: in vivo
[9] = Drug concentration in sc dosed C57BL/6 mouse brain measured after 15 mins by LC-FTICR-MS analysis; type: ADME, organism-based; conditions: read-out: Ct; in short: as §1
Cytochrome P450 2B6 = biological target: T2, Cytochrome P450 2B6 (Homo sapiens, UniProt P20813); test: Inhibition of CYP2B6 (unknown origin); type: ADME
T2 sequence (P20813 whole entry): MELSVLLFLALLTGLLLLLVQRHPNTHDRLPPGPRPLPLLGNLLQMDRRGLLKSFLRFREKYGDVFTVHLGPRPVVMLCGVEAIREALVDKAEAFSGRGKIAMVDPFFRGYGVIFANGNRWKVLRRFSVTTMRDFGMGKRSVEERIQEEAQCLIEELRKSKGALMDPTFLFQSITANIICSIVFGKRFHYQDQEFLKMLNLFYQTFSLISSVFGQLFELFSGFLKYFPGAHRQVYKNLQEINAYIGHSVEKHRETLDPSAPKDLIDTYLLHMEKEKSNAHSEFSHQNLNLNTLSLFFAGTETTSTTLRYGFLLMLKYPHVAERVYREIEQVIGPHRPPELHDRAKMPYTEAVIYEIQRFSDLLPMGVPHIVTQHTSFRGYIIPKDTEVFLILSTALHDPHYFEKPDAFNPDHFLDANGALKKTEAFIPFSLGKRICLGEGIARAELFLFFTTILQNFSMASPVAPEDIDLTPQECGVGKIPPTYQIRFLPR

Cytochrome P450 2D6 = Cytochrome P450 2D6 (Homo sapiens, UniProt P10635); test: Inhibition of CYP2D6 (unknown origin); type: ADME
Sequence of Cytochrome P450 2D6 (P10635 whole entry): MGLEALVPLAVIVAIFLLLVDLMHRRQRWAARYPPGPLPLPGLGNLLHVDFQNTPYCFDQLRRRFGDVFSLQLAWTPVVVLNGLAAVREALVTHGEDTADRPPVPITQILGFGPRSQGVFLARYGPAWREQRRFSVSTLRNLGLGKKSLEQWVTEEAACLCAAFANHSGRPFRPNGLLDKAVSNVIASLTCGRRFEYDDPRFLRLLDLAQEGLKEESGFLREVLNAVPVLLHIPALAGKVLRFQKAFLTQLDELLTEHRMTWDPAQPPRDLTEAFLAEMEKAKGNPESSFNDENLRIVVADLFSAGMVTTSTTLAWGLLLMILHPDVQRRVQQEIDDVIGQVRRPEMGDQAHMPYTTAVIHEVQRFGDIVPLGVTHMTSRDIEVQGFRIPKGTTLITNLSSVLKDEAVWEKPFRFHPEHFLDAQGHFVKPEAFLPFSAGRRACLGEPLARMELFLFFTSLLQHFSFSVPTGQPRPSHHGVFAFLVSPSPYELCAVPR

[10] = AUClast in sc dosed C57BL/6 mouse by LC-MS/MS analysis; type: ADME, organism-based; parameters: route subcutaneous, time 0 - last; conditions: in vivo
Cytochrome P450 3A4 = Cytochrome P450 3A4 (Homo sapiens, UniProt P08684); test: Inhibition of CYP3A4 (unknown origin); type: ADME
Sequence of Cytochrome P450 3A4 (P08684 whole entry): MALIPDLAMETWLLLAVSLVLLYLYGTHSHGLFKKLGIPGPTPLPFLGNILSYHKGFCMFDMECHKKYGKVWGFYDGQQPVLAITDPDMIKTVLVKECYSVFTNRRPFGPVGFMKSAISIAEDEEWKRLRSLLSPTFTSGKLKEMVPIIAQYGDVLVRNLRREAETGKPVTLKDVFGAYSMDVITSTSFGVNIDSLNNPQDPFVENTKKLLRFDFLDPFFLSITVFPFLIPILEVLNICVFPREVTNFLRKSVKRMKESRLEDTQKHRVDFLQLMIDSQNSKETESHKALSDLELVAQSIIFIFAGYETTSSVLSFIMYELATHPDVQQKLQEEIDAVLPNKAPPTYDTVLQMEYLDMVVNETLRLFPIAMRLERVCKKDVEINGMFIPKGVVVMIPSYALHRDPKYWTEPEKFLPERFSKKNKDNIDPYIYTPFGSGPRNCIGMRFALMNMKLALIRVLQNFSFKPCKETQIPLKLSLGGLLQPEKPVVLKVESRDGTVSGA

[11] = Unbound brain-to-plasma concentration ratio in rat; type: ADME; conditions: read-out: K(p,uu,brain)
In short: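 Kpu,u is the ratio of free compound concentration in brain over free concentration in plasma at steady state, determined by rat infusion.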

[12] = biological target: Phospholipase D1 (Homo sapiens) (UniProt Q13393); test: Inhibition of PLD1 in human Calu-1 cells assessed as reduction in d9-phosphobutanol formation by mass spectrometry-based transphosphatidylation assay
[13] = Apparent permeability in dog MDCK cells with low MDR1 expression
[14] = Drug concentration in sc dosed C57BL/6 mouse liver measured after 60 mins by LC-FTICR-MS analysis; type: ADME, organism-based; conditions: read-out: Ct; in short: as §1
MDR1 (P-gp) = test: Efflux ratio of apparent permeability from basolateral to apical side over apical to basolateral side in dog MDCK-MDR1 cells; type: ADME, cell-based, Canis lupus familiaris
In short: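 Efflux ratio calculated as Papp(B–A)/Papp(A–B) across MDR1-transfected MDCK monolayers.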

Phospholipase D2 = Phospholipase D2 (Homo sapiens, UniProt O14939); test: Inhibition of PLD2 (unknown origin) expressed in human HEK cells by immunoprecipitation; type: cell-based
Sequence of Phospholipase D2 (O14939 whole entry): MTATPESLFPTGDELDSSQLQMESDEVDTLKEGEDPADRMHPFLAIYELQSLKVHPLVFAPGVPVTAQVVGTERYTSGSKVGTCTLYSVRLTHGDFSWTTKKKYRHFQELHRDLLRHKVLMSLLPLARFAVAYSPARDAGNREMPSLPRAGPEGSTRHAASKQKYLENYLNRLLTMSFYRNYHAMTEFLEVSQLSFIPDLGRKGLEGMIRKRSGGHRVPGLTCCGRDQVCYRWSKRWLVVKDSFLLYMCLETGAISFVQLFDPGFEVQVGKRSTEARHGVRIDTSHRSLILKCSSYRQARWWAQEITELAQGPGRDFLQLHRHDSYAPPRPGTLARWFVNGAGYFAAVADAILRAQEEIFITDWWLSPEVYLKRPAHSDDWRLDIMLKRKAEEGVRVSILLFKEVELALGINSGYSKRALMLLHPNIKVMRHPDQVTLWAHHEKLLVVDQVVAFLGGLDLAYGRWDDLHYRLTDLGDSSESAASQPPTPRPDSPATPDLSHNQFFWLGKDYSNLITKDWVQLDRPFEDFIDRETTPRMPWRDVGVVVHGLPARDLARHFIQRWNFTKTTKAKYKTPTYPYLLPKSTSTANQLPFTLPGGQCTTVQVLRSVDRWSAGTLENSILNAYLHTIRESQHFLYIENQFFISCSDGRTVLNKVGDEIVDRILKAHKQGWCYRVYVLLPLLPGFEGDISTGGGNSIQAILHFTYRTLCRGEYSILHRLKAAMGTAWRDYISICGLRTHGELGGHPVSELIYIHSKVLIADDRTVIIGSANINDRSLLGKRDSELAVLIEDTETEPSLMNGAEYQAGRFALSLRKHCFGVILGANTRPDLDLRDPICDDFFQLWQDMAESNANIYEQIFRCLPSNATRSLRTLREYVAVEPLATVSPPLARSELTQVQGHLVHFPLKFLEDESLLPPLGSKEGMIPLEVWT
In short: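 PLD1 or PLD2 immunoprecipitated from HEK-293 cell lysates and captured on plate with an antibody (ELISA format); 08:0 phosphatidylcholine substrate; released choline detected by Amplex Red readout.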

[15] = Drug concentration in sc dosed C57BL/6 mouse brain measured after 60 mins by LC-FTICR-MS analysis; type: ADME, organism-based; conditions: read-out: Ct; in short: as §1
[16] = Drug concentration in sc dosed C57BL/6 mouse liver measured after 30 mins by LC-FTICR-MS analysis; type: ADME, organism-based; conditions: read-out: Ct; in short: as §1
Cytochrome P450 2C19 = Cytochrome P450 2C19 (Homo sapiens, UniProt P33261); test: Inhibition of CYP2C19 (unknown origin); type: ADME
Sequence of Cytochrome P450 2C19 (P33261 whole entry): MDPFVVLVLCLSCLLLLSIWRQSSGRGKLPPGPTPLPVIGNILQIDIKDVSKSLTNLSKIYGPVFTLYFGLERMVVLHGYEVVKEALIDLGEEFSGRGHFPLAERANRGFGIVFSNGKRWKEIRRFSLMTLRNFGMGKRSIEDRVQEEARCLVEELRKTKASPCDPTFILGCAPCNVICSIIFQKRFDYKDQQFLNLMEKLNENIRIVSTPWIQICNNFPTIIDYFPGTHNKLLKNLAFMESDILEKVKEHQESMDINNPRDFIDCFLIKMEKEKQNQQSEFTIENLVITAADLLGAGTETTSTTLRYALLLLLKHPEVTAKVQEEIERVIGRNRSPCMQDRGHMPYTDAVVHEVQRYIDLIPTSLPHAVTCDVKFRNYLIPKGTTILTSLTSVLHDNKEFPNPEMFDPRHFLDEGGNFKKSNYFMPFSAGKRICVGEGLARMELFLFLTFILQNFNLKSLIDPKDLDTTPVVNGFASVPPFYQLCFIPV

Structure (SMILES): C[C@@H]1CN(C(=O)[C@H](C)N2CCC(n3c(=O)[nH]c4ccccc43)CC2)C[C@@H](C)N1
- concentration at 0.5 h [1]: 109 ng/g
- Tmax [2]: 3 h
- Cmax [3]: 2960 ng/mL
- PPB [4]: 36.3%
- CLint scaled [5]: 6 mL/min/kg
- bioavailability [6]: 21%
- IC50 (Phospholipase D1): 44 nM
- solubility kinetic [7]: 72.6 µg/mL (≈ 188 µM)
- Tmax [8]: 0.44 h
- concentration at 0.25 h [9]: 83.8 ng/g
- IC50 (Cytochrome P450 2B6): > 10000 nM
- IC50 (Cytochrome P450 2D6): > 10000 nM
- AUC(0-t) [10]: 7990 ng·h/mL
- IC50 (Cytochrome P450 3A4): > 10000 nM
- Kp uu [11]: 0.8
- IC50 [12]: 6 nM
- Papp [13]: 5.1 ×10⁻⁶ cm/s
- concentration at 1 h [14]: 7380 ng/g
- efflux ratio (MDR1 (P-gp)): 9.2
- IC50 (Phospholipase D2): 230 nM
- concentration at 1 h [15]: 117 ng/g
- concentration at 0.5 h [16]: 7160 ng/g
- IC50 (Cytochrome P450 2C19): > 10000 nM
